Experiment [1] concerns the target T1, Lysosomal alpha-glucosidase (Rattus norvegicus, UniProt Q6P7A9). Nature of the experiment: Inhibition of rat intestine maltase using maltose as substrate incubated for 10 mins prior to substrate addition measured after 40 mins by glucose oxidase colorimetric method. The method in brief: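 Crude intestinal enzyme supernatant (12,000 g, 30 min) preincubated with test compound (1 mg/mL, 10 µL) at 37 C for 10 min. Substrate in 0.1 M phosphate buffer pH 6.9 was then added: maltose 0.58 mM for maltase, sucrose 20 mM for sucrase. Incubated 40 min at 37 C, stopped by heating at 80 C for 15 min. Released glucose measured by the glucose oxidase kit. % inhibition = [(A0 − A1)/A0] × 100.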

For experiment [2], the target named is T1, Lysosomal alpha-glucosidase. As to the kind of experiment: Non-competitive inhibition of rat intestine maltase using maltose as substrate by Lineweaver-Burk plot analysis. The method in brief: (§1)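 Same maltase/sucrase reactions, with activity held at 0.45 (maltase) and 0.09 (sucrase) U/mg protein. Inhibitor 0 to 20.4 mM against substrate 1.0 to 20.0 mM. Vmax and Km obtained from Lineweaver–Burk intercepts and slopes. Ki (EI) from a secondary plot of slope versus inhibitor concentration; Ki′ (ESI) from a secondary plot of intercept versus inhibitor concentration.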

For experiment [3] the target is unchanged. Nature of the experiment: Competitive inhibition of rat intestine maltase using maltose as substrate by Lineweaver-Burk plot analysis. The method in brief:
as §1

T1 sequence (Q6P7A9 whole entry): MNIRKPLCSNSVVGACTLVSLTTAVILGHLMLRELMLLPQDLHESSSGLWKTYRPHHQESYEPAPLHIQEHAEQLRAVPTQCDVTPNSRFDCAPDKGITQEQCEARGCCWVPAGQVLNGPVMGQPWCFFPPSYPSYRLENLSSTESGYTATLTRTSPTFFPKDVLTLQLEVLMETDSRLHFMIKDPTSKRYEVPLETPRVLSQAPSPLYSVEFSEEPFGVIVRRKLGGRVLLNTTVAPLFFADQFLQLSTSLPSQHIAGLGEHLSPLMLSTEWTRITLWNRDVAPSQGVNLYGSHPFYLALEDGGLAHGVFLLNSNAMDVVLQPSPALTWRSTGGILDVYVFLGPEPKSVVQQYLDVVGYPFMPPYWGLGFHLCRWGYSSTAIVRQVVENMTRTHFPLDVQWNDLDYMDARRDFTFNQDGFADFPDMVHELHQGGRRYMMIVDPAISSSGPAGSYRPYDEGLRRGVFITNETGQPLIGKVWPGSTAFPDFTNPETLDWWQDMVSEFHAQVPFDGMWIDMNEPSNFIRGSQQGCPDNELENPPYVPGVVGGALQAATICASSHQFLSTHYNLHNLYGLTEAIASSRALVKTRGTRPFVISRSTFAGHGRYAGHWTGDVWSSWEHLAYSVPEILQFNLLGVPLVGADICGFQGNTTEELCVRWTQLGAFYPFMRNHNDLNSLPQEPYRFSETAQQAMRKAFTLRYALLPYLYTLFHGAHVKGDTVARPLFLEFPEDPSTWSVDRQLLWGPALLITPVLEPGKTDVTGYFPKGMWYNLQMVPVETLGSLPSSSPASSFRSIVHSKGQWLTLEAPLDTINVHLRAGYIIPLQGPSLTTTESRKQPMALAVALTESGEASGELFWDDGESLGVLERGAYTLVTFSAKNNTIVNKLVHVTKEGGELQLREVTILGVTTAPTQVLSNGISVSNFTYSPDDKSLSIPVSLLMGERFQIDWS

Regarding `O=C(O)/C=C/c1ccc(O)c(O)c1` [3,4-Dihydroxycinnamate, XVII], the IC50 in experiment [1] came out at 34.7 µM.
Take `O=C(/C=C/c1ccc(O)c(O)c1)O[C@H]1C[C@@H](O)[C@H](O)[C@@H](O)[C@H]1O`: half-maximal inhibition in experiment [1] (IC50) required 497 µM.
Still for that read-out and setting: the value for `COc1cc(/C=C/C(=O)O[C@@H]2C[C@@H](O)[C@H](O)[C@@H](O)[C@H]2O)ccc1O` was 51.9 µM; that for `COc1ccc(/C=C/C(=O)O[C@H]2C[C@@H](O)[C@H](O)[C@@H](O)[C@H]2O)cc1O` was 367 µM.
For `COc1ccc(/C=C/C(=O)O[C@@H]2C[C@@H](O)[C@H](O)[C@@H](O)[C@H]2O)cc1O`, in experiment [1], it took 20.8 µM to reach half-maximal inhibition (IC50).
On the same count and under the same terms, the result for `COc1cc(/C=C/C(=O)O[C@H]2C[C@@H](O)[C@H](O)[C@@H](O)[C@H]2O)ccc1O` reads 21.1 µM.
As to `O=C(/C=C/c1ccc(O)c(O)c1)O[C@@H]1C[C@@H](O)[C@H](O)[C@@H](O)[C@H]1O`, the Ki in experiment [2] stood at 64.5 µM; in experiment [3] it was 23.8 µM. In experiment [1], the IC50 came out at 5.31 µM.

Source of the values: BindingDB's records for doi:10.1016/j.ejmech.2013.05.047 (Chulalongkorn University, 2013).
